# Measured values taken from paper PMC8230583 (Polymer Chemistry, 2021).
# Test: Critical aggregation concentration by Nile Red fluorimetry
# Format: physicochemical
# Details: ratio of CAC in water to CAC in 150 mM NaCl
# Method in brief: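 Each compound was dissolved in water or 0.15 M NaCl with mild shaking or sonication, and stocks were equilibrated overnight at room temperature. Diluted samples (pH 4.0–5.5) were equilibrated ≥3 h at room temperature. Nile Red was added from a 1 mg ml−1 acetone stock and samples equilibrated 30 min more. Emission (575–740 nm, excitation 550 nm) was recorded to follow the shift of the Nile Red maximum.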
substance,measurement,value
FDFF,"CAC in the presence of salt, times lower than in pure water",1.2 times
